# Experimental data as given in ChEMBL document CHEMBL3244044, “Synthesis and antitumor activity of halogen-substituted 4-(3,3-dimethyl-1-triazeno)quinolines” (J Med Chem, 1978).
# Columns and labels:
# P388 [1] = assay: Antitumor activity against mouse P388 cells allografted mouse assessed as host survival at 30 mg/kg, ip qd for 9 days relative to control; type: functional; details: route intraperitoneal
# Method in brief: (§1)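 NCI protocol: groups of five to ten mice inoculated ip with approximately 10^6 P-388 or L1210 cells. Drug given over a range of dose levels starting 24 h after implantation, once daily for 9 consecutive days. Survival expressed as %T/C = (average survival of treated)/(average survival of control) × 100.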
# B16 [2] = assay: Antitumor activity against mouse B16 cells allografted mouse assessed as host survival at 18 mg/kg, ip qd for 9 days relative to control; type: functional; details: route intraperitoneal
# Method in brief: (§2)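 B16 melanoma-bearing mice given drug ip once daily for 9 days, starting 24 h after tumor implantation. Read-out is average survival in days, expressed as %T/C = (average survival of treated mice)/(average survival of control mice) × 100.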
# P388 [3] = assay: Antitumor activity against mouse P388 cells allografted mouse assessed as host survival at 20 mg/kg, ip qd for 9 days relative to control; type: functional; details: route intraperitoneal; method in brief: as §1
# Mus musculus [4] = assay: Toxicity in mouse B16 cells allografted mouse at 30 mg/kg, ip qd for 9 days; type: organism-based; design: dose 30 mg/kg, route intraperitoneal; details: in vivo, 216 h
# Method in brief: (§3)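 Mice bearing B16 melanoma, dosed ip once daily for 9 days from 24 h after tumor implantation. Toxicity is recorded as the average body weight change at the end of drug treatment.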
# Mus musculus [5] = assay: Toxicity in mouse P388 cells allografted mouse at 20 mg/kg, ip qd for 9 days; type: organism-based; design: dose 20 mg/kg, route intraperitoneal; details: in vivo, 216 h
# Method in brief: (§4)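 NCI protocol. Groups of five to ten mice were inoculated intraperitoneally with about 10^6 tumor cells. Drug was given ip once daily for 9 consecutive days, starting 24 h after tumor implantation, over a range of dose levels. Toxicity was read as the average body weight change at the end of drug treatment.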
# L1210 [6] = assay: Antitumor activity against mouse L1210 cells allografted mouse assessed as host survival at 30 mg/kg, ip qd for 9 days relative to control; type: functional; details: route intraperitoneal; method in brief: as §1
# Mus musculus [7] = assay: Toxicity in mouse B16 cells allografted mouse at 18 mg/kg, ip qd for 9 days; type: organism-based; design: dose 18 mg/kg, route intraperitoneal; details: in vivo, 216 h; method in brief: as §3
# Mus musculus [8] = assay: Toxicity in mouse L1210 cells allografted mouse at 30 mg/kg, ip qd for 9 days; type: organism-based; design: dose 30 mg/kg, route intraperitoneal; details: in vivo, 216 h
# Method in brief: (§5)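 Groups of five to ten mice were inoculated ip with about 10^6 L1210 cells and dosed once daily for 9 consecutive days beginning 24 h post-implantation. Toxicity was taken as the average body weight change at the end of drug treatment.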
# B16 [9] = assay: Antitumor activity against mouse B16 cells allografted mouse assessed as host survival at 30 mg/kg, ip qd for 9 days relative to control; type: functional; details: route intraperitoneal; method in brief: as §2
# L1210 [10] = assay: Antitumor activity against mouse L1210 cells allografted mouse assessed as host survival at 40 mg/kg, ip qd for 9 days relative to control; type: functional; details: route intraperitoneal; method in brief: as §1
# Mus musculus [11] = assay: Toxicity in mouse P388 cells allografted mouse at 30 mg/kg, ip qd for 9 days; type: organism-based; design: dose 30 mg/kg, route intraperitoneal; details: in vivo, 216 h; method in brief: as §4
# [12] = Binding affinity to synthetic melanin at 5.8 mg/100 mL after 15 mins by UV-spectroscopic analysis; type: physicochemical; details: 0.25 h
# Method in brief: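 Synthetic melanin was made from DL-Dopa with tyrosinase in 0.1 M phosphate pH 6.6 at 37 °C for 4 h. Melanin suspension (1.1 mg dry weight) was mixed with phosphate buffer (0.05 M, pH 6.4, 5% Me2SO), water, and 1 mL of drug solution (5.8 mg/100 mL). The mixture was shaken 15 min at room temperature and filtered. Unbound drug in the filtrate was measured by UV against a drug-free blank.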
# Mus musculus [13] = assay: Toxicity in mouse B16 cells allografted mouse at 50 mg/kg, ip qd for 9 days; type: organism-based; design: dose 50 mg/kg, route intraperitoneal; details: in vivo, 216 h; method in brief: as §3
# Mus musculus [14] = assay: Toxicity in mouse L1210 cells allografted mouse at 40 mg/kg, ip qd for 9 days; type: organism-based; design: dose 40 mg/kg, route intraperitoneal; details: in vivo, 216 h; method in brief: as §5
# B16 [15] = assay: Antitumor activity against mouse B16 cells allografted mouse assessed as host survival at 50 mg/kg, ip qd for 9 days relative to control; type: functional; details: route intraperitoneal; method in brief: as §2
# P388 [16] = assay: Antitumor activity against mouse P388 cells allografted mouse assessed as host survival at 40 mg/kg, ip qd for 9 days relative to control; type: functional; details: route intraperitoneal; method in brief: as §1
# P388 [17] = assay: Antitumor activity against mouse P388 cells allografted mouse assessed as host survival at 80 mg/kg, ip qd for 9 days relative to control; type: functional; details: route intraperitoneal; method in brief: as §1
# L1210 [18] = assay: Antitumor activity against mouse L1210 cells allografted mouse assessed as host survival at 70 mg/kg, ip qd for 9 days relative to control; type: functional; details: route intraperitoneal; method in brief: as §1
# L1210 [19] = assay: Antitumor activity against mouse L1210 cells allografted mouse assessed as host survival at 90 mg/kg, ip qd for 9 days relative to control; type: functional; details: route intraperitoneal; method in brief: as §1
# Mus musculus [20] = assay: Toxicity in mouse L1210 cells allografted mouse at 90 mg/kg, ip qd for 9 days; type: organism-based; design: dose 90 mg/kg, route intraperitoneal; details: in vivo, 216 h; method in brief: as §4
# Mus musculus [21] = assay: Toxicity in mouse P388 cells allografted mouse at 40 mg/kg, ip qd for 9 days; type: organism-based; design: dose 40 mg/kg, route intraperitoneal; details: in vivo, 216 h; method in brief: as §4
# P388 [22] = assay: Antitumor activity against mouse P388 cells allografted mouse assessed as host survival at 60 mg/kg, ip qd for 9 days relative to control; type: functional; details: route intraperitoneal; method in brief: as §1
# L1210 [23] = assay: Antitumor activity against mouse L1210 cells allografted mouse assessed as host survival at 80 mg/kg, ip qd for 9 days relative to control; type: functional; details: route intraperitoneal; method in brief: as §1
# Mus musculus [24] = assay: Toxicity in mouse P388 cells allografted mouse at 60 mg/kg, ip qd for 9 days; type: organism-based; design: dose 60 mg/kg, route intraperitoneal; details: in vivo, 216 h; method in brief: as §4
# Mus musculus [25] = assay: Toxicity in mouse L1210 cells allografted mouse at 80 mg/kg, ip qd for 9 days; type: organism-based; design: dose 80 mg/kg, route intraperitoneal; details: in vivo, 216 h; method in brief: as §4
# Mus musculus [26] = assay: Toxicity in mouse L1210 cells allografted mouse at 70 mg/kg, ip qd for 9 days; type: organism-based; design: dose 70 mg/kg, route intraperitoneal; details: in vivo, 216 h; method in brief: as §5
# Mus musculus [27] = assay: Toxicity in mouse P388 cells allografted mouse at 80 mg/kg, ip qd for 9 days; type: organism-based; design: dose 80 mg/kg, route intraperitoneal; details: in vivo, 216 h; method in brief: as §4
compound,measurement,setting,value
CN(C)/N=N\c1ccnc2c(Cl)cccc12,T/C,P388 [1],167%
same,Survival,B16 [2],21.6 days
same,T/C,B16 [2],103%
same,T/C,P388 [3],172%
same,Activity,Mus musculus [4],-2.9%
same,Activity,Mus musculus [5],-2.1%
same,T/C,L1210 [6],165%
same,Activity,Mus musculus [7],-0.3%
same,Activity,Mus musculus [8],0%
same,Survival,B16 [9],21.3 days
same,T/C,B16 [9],101%
same,T/C,L1210 [10],155%
same,Activity,Mus musculus [11],-15%
same,Activity,[12],56.4%
same,Activity,Mus musculus [13],-3.9%
same,Activity,Mus musculus [14],-4.9%
same,Survival,B16 [15],20.8 days
same,T/C,B16 [15],99%
CN(C)/N=N\c1ccnc2ccc(I)cc12,T/C,P388 [16],117%
same,T/C,P388 [17],123%
same,T/C,L1210 [18],148%
same,T/C,L1210 [19],158%
same,Activity,Mus musculus [20],-6.4%
same,Activity,Mus musculus [21],10.5%
same,T/C,P388 [22],133%
same,T/C,L1210 [23],160%
same,Activity,Mus musculus [24],2.6%
same,Activity,[12],60.6%
same,Activity,Mus musculus [25],-8.2%
same,Activity,Mus musculus [26],-23.8%
same,Activity,Mus musculus [27],7.1%
